pIC50: −log10 of the molar value.
How the values were obtained:
Toll-like receptor 2 [1] = target: T1, Toll-like receptor 2 (Homo sapiens, UniProt O60603); assay: Antagonistic potency at TLR2 expressed in HEK293 cells; type: functional, cell-based
Toll-like receptor 4 = Toll-like receptor 4 (Homo sapiens, UniProt O00206); assay: Antagonistic potency at human TLR4 expressed in HEK293 cells; type: functional, cell-based
Toll-like receptor 2 [2] = target: T1, Toll-like receptor 2; assay: Antagonistic activity at TLR in human PBMC; type: functional
Summary of the method: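 PBMCs purified from heparinized blood of healthy human donors, seeded at 50,000 cells per well. Pam3CysSK4 (50 ng/ml) added together with compound at 30, 10, 3, 1, 0.3, 0.1 and 0.03 µM; 6 h at 37 °C. Supernatants collected by centrifugation, stored at -20 °C, TNFα measured by ELISA.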

T1 sequence (O60603 whole entry): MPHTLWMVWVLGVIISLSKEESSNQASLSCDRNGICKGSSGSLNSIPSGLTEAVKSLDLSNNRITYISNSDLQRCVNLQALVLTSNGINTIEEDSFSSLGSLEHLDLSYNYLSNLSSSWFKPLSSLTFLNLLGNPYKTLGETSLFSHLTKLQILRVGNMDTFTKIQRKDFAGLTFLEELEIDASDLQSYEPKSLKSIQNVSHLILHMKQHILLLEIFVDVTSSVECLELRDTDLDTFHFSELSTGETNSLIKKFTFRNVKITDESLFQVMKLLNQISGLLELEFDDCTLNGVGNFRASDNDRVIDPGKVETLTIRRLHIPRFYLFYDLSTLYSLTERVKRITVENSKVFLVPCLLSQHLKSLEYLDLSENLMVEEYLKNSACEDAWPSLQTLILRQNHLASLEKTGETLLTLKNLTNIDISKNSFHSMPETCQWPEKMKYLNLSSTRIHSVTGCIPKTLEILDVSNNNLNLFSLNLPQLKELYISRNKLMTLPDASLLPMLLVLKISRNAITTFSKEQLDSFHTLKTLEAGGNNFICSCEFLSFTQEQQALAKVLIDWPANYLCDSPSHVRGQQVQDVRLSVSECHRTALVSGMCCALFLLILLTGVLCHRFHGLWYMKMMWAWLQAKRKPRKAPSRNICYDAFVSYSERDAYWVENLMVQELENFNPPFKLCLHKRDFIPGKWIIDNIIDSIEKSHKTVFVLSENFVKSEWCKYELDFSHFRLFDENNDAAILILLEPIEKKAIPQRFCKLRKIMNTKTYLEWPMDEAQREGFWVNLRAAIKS
Sequence of Toll-like receptor 4 (O00206 whole entry): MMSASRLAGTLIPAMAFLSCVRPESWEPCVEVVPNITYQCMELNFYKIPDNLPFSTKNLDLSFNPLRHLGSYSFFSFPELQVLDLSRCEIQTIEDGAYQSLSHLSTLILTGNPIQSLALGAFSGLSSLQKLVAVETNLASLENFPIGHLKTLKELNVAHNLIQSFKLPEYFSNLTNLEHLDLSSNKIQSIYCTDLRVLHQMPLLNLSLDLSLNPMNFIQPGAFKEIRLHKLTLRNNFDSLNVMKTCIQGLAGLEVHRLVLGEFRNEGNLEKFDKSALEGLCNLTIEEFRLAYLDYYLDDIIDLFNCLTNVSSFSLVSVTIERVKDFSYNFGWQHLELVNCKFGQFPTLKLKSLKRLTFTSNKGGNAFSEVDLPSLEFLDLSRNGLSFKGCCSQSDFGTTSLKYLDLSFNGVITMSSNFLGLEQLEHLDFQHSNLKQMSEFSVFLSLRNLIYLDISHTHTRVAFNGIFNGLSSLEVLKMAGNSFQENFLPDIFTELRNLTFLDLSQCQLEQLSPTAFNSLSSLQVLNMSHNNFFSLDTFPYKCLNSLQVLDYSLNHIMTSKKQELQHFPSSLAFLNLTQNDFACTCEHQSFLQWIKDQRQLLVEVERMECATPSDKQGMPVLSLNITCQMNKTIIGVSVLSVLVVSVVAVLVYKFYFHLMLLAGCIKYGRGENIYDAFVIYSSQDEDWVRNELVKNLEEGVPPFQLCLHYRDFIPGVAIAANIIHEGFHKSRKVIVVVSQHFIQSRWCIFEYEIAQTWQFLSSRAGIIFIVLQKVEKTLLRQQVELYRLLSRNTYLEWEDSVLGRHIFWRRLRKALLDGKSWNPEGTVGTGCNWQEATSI

Compound	pIC50 (Toll-like receptor 2 [1])	pIC50 (Toll-like receptor 4)	pIC50 (Toll-like receptor 2 [2])
CCCCCCCCCCCCCC(=O)N[C@@H](COP(=O)(O)OCCNC(=O)C(Cc1ccc(O)cc1)C(=O)O)C(=O)NCC[C@@H](CCCCCCC)OC(=O)CCCCCCCCCCC (some centres undefined)	6.05		
CCCCCCCCCCCCCC(=O)O[C@H](COCC[C@@H](CCCCCCC)OC(=O)CCCCCCCCCCC)COP(=O)(O)OCCNC(=O)C(Cc1ccc(O)cc1)C(=O)O (some centres undefined)	5.90		
CCCCCCCCCCCCCC(=O)N[C@@H](COCC[C@H](CCCCCCC)OC(=O)CCCCCCCCCCC)COP(=O)(O)OCCNC(=O)C(Cc1ccc(O)cc1)C(=O)O (some centres undefined)	5.16	7.10	
CCCCCCCCCCCCCC(=O)N[C@@H](COP(=O)(O)OCCNC(=O)C(Cc1ccc(O)cc1)C(=O)O)C(=O)OCC[C@@H](CCCCCCC)OC(=O)CCCCCCCCCCC (some centres undefined)	6.02		
CCCCCCCCCCCCCC(=O)N[C@@H](COCC[C@@H](CCCCCCC)OC(=O)CCCCCCCCCCC)COP(=O)(O)OCCNC(=O)C(Cc1ccc(O)cc1)C(=O)O (some centres undefined)	4.66	6.60	
CCCCCCCCCCCCCC(=O)N[C@H](COCC[C@H](CCCCCCC)OC(=O)CCCCCCCCCCC)COP(=O)(O)OCCNC(=O)C(Cc1ccc(O)cc1)C(=O)O (some centres undefined)	5.19	6.80	
CCCCCCCCCCCCCC(=O)N[C@H](COCC[C@@H](CCCCCCC)OC(=O)CCCCCCCCCCC)COP(=O)(O)OCCNC(=O)CCc1ccc(O)cc1	5.67		
CCCCCCCCCCCCCC(=O)N[C@H](COCC[C@@H](CCCCCCC)OC(=O)CCCCCCCCCCC)COP(=O)(O)OCCNC(=O)C(Cc1ccc(O)cc1)C(=O)O (some centres undefined)	5.51	6.46	5.80
CCCCCCCCCCCCCC(=O)N[C@H](COCC[C@@H](CCCCCCC)NC(=O)CCCCCCCCCCC)COP(=O)(O)OCCNC(=O)C(Cc1ccc(O)cc1)C(=O)O (some centres undefined)	5.28		
